This sample holds only a part of the variants without activity. Some results are limits rather than exact numbers.

The labels stand for the following.
B1: tRNA (parent)
chain: GUUCCGUUGGCGUAAUGGUAACGCGUCUCCCUCCUAAGGAGAAGACUGCGGGUUCGAGUCCCGUACGGAACG

The variants in the data set derive from B1. Nature of the data set: yeast fitness relative to wild type (ratio to wild type); higher = fitter; tRNA-Arg(CCU), competitive growth, 37 C, YPD. Put shortly: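 The tRNA-Arg(CCU) gene variants were made by chemical synthesis with a 3% per-site mutation rate at 69 sites and inserted at the native genomic locus of Saccharomyces cerevisiae. After pooling, the strains were competed in YPD at 37°C for 24 hours in six parallel replicates. Gene amplicons from the start population and each end population were read by 100-nucleotide paired-end sequencing, and Darwinian fitness relative to wild type was taken from genotype frequency changes. Genotypes needed ≥ 100 starting reads, and estimates < 0.5 were set to 0.5.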
With A57U A65U G68C, the yeast fitness was at most 0.5. As to C55A A57C G58A, the yeast fitness was at most 0.5.

G52C A57U A69U: the yeast fitness was at most 0.5. With G50C C55A A57C, the yeast fitness turned out to be 0.559.

A57G C62U: the yeast fitness was 0.781.

G52A U54A: the yeast fitness was found to be 0.537. Regarding U54C A57G G63C A65C, the yeast fitness is at most 0.5. As for G58A C61A C62G, the yeast fitness came to 0.711. Regarding A57U G58C, the yeast fitness turned out to be 0.636. As to G51C C60U G63A U64G, the yeast fitness was at most 0.5. Turning to G50A G52C, the yeast fitness stood at 0.663. Consider U54C G68C, for which the yeast fitness was determined as 0.776. As to G52A C66A A69U, the yeast fitness was 0.551.

Consider G51C U53A, for which the yeast fitness stood at 0.544. Regarding U53C G58C, the yeast fitness stood at 0.977. With C55G G67A, the yeast fitness was 0.729. For the variant G50C C62G C66U, the yeast fitness was determined as 0.968. Consider C55G U59A, for which the yeast fitness was found to be 0.677. The result for G52C G67A reads 0.709; that for C55U A57U U64G, 0.585; that for G52C G63C, 0.577. Next, C55U G67A: 0.871; G51A C60G A65C: at most 0.5; G52A A69C: 0.738. Consider G50A G58C C66U, for which the yeast fitness was determined as 0.649. On to U54G C55U, for which the yeast fitness was 0.511. For G52A G56C, the yeast fitness was 0.687. For the variant G52A G56A, the yeast fitness is 0.727.

Turning to G50C C61U, the yeast fitness was 0.609. Turning to G52A G67A, the yeast fitness is 0.831. As to G51A A57U A65U G68A A70U, the yeast fitness is at most 0.5. Next, C55U C61G A65G G68A: 0.584; U53C A57C A65U: at most 0.5; U53C C62U: 0.737. As for U54C C60G, the yeast fitness came out at 0.539. As for U53A C62G, the yeast fitness was determined as 0.598. On to C55U G63A, for which the yeast fitness was 0.643. Turning to C55A A65U, the yeast fitness came out at 0.572. Next, A57U C62A U64A: at most 0.5; G50A C60U: 0.819. The result for G50A C60G reads 0.748.

As for A57C U59C, the yeast fitness was 0.613. Turning to G56A U59C, the yeast fitness was 1.05. The result for G58C C60U C66G reads at most 0.5. On to U53G G63A, for which the yeast fitness was 0.553. Regarding U53C G67A, the yeast fitness came to 0.808. With A57U U59C, the yeast fitness was determined as 0.569. In the case of C55A G56A, the yeast fitness stood at 0.514. Turning to G50C A57G, the yeast fitness worked out at 0.789. In the case of A57C G68A, the yeast fitness is 0.701. Consider A57C G68U, for which the yeast fitness was 0.696. As for G52C C55U, the yeast fitness was found to be 0.522. On to G58A A65U, for which the yeast fitness came out at 1.04. G51A U54C: the yeast fitness came to 0.715. In the case of G52C A69U, the yeast fitness worked out at 0.707. For the variant U53G G56C G67A, the yeast fitness was at most 0.5. On to G56C C62G, for which the yeast fitness came out at 0.559.

Consider G56C C62U, for which the yeast fitness stood at 0.913.

For the variant A57C A65G, the yeast fitness turned out to be 0.573. Take A57C A65U: the yeast fitness was 0.606. Turning to U53C U64C, the yeast fitness was 0.817. Take A57G G67A: the yeast fitness was 0.878. As for A57G G67U, the yeast fitness worked out at 0.869. On to G52U C55A, for which the yeast fitness was found to be 0.555.

With C55A G67A, the yeast fitness was 0.658. Consider G52A C62U, for which the yeast fitness was found to be 0.765.

As to G52A C66G G68C, the yeast fitness came to 0.65. The result for G52C A65U G67C reads at most 0.5; that for U53C A70U, 0.848. For the variant G50U G68C, the yeast fitness was 0.804. The result for U54G C55G A65U reads at most 0.5; that for G56A G63A G67C, 0.543. In the case of G50C C55G C60A, the yeast fitness was found to be 0.63.

With C55A C61U G68A A70G, the yeast fitness was at most 0.5. Next, U54C A65U: 0.894; C55U C62U: 0.708; A57G A65G A69C: 0.7.

For G58A C60U A70G, the yeast fitness is 0.702. The result for U53G U54A C62U reads 0.549; that for U54C C55A, 0.635; that for U54C C55U, 0.72. For the variant G56A G58C C61G, the yeast fitness came out at 0.707. The result for C55G A57U C62U reads 0.544; that for U54A A65U, 0.618; that for U54A A65G, 0.584.

As for U54A C62U G68U, the yeast fitness was at most 0.5. With U54A C62U G68A, the yeast fitness stood at 0.504. Consider U53A G56A A65U, for which the yeast fitness was at most 0.5. Consider C55G G56C, for which the yeast fitness is at most 0.5. U54G G63U: the yeast fitness was at most 0.5. The result for G50C G51A reads 0.76; that for G56C A69C, 0.818; that for A57U A65U G67A G68C, at most 0.5. As for G51C C62G G68A A70U, the yeast fitness is at most 0.5. In the case of G58C C60A A65C, the yeast fitness was at most 0.5. U53C G68C: the yeast fitness was found to be 0.846. With U54G G58A, the yeast fitness worked out at 0.544. The result for A57C C61U A65U reads 0.563; that for G52A G56A A65U A70G, at most 0.5. As for G56A C62G, the yeast fitness was 0.643. For the variant G56A C62A, the yeast fitness was found to be 0.697. Consider G50A U54G, for which the yeast fitness turned out to be 0.559. In the case of A57U C61U, the yeast fitness stood at 0.642. For the variant G50A U59A G67C, the yeast fitness was at most 0.5. The result for C55U A70G reads 0.705; that for G56U G58C, 0.75.

With G56U G58A, the yeast fitness was 0.589. The result for G50C G52A reads 0.607; that for C55A C62G G67A, at most 0.5. As to C55A C62A, the yeast fitness was 0.518. For the variant C55U G56C, the yeast fitness was found to be 0.593. In the case of G56A A65G C66U G68A, the yeast fitness worked out at 0.609. Next, G52A A57G: 0.852; U53A C60G: 0.617; U54G G68A: 0.541.

C55G U59C C60U G67U: the yeast fitness is 0.548. Consider A57U C62U C66U, for which the yeast fitness turned out to be 0.613. For the variant G56A G63A, the yeast fitness was 0.726. Turning to U54C C66G, the yeast fitness stood at 0.803. As to G50C A65G, the yeast fitness was 0.766. On to G50C G68C, for which the yeast fitness was found to be 0.715. As for U53A C66U, the yeast fitness was found to be 0.709. The result for G56C A65U reads 0.714. Turning to G56C A65C, the yeast fitness was determined as 0.754.

As to G56A U59C A65C A70G, the yeast fitness is 0.568. Regarding G58A G68A, the yeast fitness is 0.899. Next, U54G A57G: 0.615; G51A C61U A65G A69C: 1.07. For the variant C55G G58C, the yeast fitness was 0.587. On to G50C C60U C62A, for which the yeast fitness is 0.676.

In the case of G50A C62A, the yeast fitness is 0.875. With C55G A69C, the yeast fitness is 0.593. Consider U54A C55A C66G, for which the yeast fitness is 0.714. As to G58A C62U G63A, the yeast fitness was 0.621.

Regarding U53A C60G G67A A70C, the yeast fitness is at most 0.5. As to C55A G58A, the yeast fitness was 0.55. With C55A G58C, the yeast fitness came out at 0.534. For the variant U54A A69U, the yeast fitness worked out at 0.671. Consider A57U A65C A69C, for which the yeast fitness was at most 0.5. In the case of G51A G58C, the yeast fitness is 0.901. In the case of A57G U59A U64G, the yeast fitness was at most 0.5. Consider U54G C61U G67C, for which the yeast fitness was at most 0.5. Turning to U53C C61A G68A, the yeast fitness turned out to be 0.58.

C55U C62U G67C: the yeast fitness was at most 0.5. As to G50A U53A A57G G58A A69C, the yeast fitness came to 0.657. For the variant U54A A57U G63C A69U, the yeast fitness was at most 0.5. Consider G50A G67C G68U, for which the yeast fitness is at most 0.5. For the variant U53A A70C, the yeast fitness worked out at 0.769. As for G50A U53A C61U, the yeast fitness was determined as 0.532. The result for A57C C62U reads 0.565; that for U54C A57U, 0.595; that for A57G U59C, 0.864. Regarding A57G U59G, the yeast fitness was 0.941. Regarding G52C G56C, the yeast fitness is at most 0.5. For G58C A69G, the yeast fitness was found to be 0.961. Take G51C G56A G58C: the yeast fitness was at most 0.5. Regarding U54A A57C, the yeast fitness worked out at 0.555. With U53G U64G A69C, the yeast fitness stood at 0.841. The result for U53C G56A reads 0.802. Take A57U G58A A65U: the yeast fitness is 0.621.

Take G52A G58A C60G: the yeast fitness was at most 0.5. The result for U53G A57G reads 0.584; that for G52A A70U, 0.767; that for U54C G67A, 0.817.

Take U54C G67C: the yeast fitness turned out to be 0.944. On to U53A C55G, for which the yeast fitness came out at 0.588. Consider G52C U64G, for which the yeast fitness is 0.614.

Source of the values: the RNAGym collection of RNA variant scans (doi:10.1126/science.aae0568).
